According to ChEMBL document CHEMBL3352729, “Hydroxybenzothiophene Ketones Are Efficient Pre-mRNA Splicing Modulators Due to Dual Inhibition of Dyrk1A and Clk1/4” (ACS Med Chem Lett, 2014):
Calls of active or inactive are those of the source. The calls are words filed in the database; no cut-off is given here.

How the values were obtained:
[1] = biological target: T1, Dual specificity tyrosine-phosphorylation-regulated kinase 1A (Homo sapiens, UniProt Q13627); experiment: Inhibition of recombinant Dyrk1A (unknown origin) using KKISGRLSPIMTEQ-NH2 peptide substrate
Outline: (§1)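 Kinase activity was measured in a cell-free assay with recombinant enzyme and peptide substrate at 100 μM ATP. Values are reported as IC50.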

[2] = biological target: T2, Dual specificity tyrosine-phosphorylation-regulated kinase 1B (Homo sapiens, UniProt Q9Y463); experiment: Inhibition of recombinant Dyrk1B (unknown origin) using KKISGRLSPIMTEQ-NH2 peptide substrate
Target sequence in this assay (Q9Y463 whole entry): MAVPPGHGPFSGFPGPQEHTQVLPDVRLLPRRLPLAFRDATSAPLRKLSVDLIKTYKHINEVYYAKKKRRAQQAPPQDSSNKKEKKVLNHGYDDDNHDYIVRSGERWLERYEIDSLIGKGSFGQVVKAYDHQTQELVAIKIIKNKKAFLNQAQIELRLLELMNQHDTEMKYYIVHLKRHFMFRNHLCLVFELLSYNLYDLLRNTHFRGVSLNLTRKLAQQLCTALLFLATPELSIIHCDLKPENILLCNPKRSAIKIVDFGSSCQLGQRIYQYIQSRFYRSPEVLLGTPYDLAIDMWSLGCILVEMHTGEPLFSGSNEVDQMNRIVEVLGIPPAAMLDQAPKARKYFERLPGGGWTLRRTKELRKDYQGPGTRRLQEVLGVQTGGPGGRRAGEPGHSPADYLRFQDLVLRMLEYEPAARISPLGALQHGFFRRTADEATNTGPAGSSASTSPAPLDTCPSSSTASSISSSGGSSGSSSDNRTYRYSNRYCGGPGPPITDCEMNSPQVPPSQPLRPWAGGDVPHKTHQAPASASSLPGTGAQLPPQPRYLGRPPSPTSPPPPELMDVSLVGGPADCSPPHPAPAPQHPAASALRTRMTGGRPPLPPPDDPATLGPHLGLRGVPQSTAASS

[3] = biological target: T3, Dual specificity tyrosine-phosphorylation-regulated kinase 2 (Homo sapiens) (UniProt Q92630); experiment: Inhibition of recombinant Dyrk2 (unknown origin) using KKISGRLSPIMTEQ-NH2 peptide substrate at 5 uM
T3 sequence (whole entry): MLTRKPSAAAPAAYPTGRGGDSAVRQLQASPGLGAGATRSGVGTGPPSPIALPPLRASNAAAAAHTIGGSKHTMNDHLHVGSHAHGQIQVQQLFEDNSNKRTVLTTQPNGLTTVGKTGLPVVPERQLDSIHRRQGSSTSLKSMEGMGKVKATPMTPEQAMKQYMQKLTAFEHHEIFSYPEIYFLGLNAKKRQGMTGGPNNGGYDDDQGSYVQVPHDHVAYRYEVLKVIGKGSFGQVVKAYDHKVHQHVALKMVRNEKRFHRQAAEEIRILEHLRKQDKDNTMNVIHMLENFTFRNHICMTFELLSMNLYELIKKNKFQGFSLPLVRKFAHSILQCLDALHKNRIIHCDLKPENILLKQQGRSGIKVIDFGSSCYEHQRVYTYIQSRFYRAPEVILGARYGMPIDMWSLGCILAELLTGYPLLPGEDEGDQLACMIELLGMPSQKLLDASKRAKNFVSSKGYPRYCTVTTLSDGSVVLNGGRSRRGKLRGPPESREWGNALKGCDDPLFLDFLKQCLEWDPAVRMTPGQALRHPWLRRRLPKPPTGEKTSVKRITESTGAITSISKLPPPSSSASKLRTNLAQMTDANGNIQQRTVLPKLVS

[4] = biological target: T4, Dual specificity protein kinase CLK1 (Homo sapiens, UniProt P49759); experiment: Inhibition of recombinant Clk1 (unknown origin) using GRSRSRSRSR peptide substrate; outline: as §1
Target sequence in this assay (P49759 whole entry): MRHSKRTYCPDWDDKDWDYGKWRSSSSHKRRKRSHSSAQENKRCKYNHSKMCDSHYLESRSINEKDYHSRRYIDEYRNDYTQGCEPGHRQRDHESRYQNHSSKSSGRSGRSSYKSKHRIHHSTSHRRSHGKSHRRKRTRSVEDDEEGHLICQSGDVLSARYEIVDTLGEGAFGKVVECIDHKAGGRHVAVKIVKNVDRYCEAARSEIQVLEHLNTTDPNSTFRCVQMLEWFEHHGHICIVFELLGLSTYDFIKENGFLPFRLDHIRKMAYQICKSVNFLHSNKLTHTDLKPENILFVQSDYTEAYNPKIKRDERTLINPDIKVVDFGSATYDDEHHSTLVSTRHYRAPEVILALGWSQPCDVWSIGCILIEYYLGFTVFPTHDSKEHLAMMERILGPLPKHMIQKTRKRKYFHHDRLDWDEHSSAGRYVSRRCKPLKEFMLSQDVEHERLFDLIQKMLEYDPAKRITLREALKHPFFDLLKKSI

[5] = biological target: Casein kinase II subunit alpha (Homo sapiens) (UniProt P68400); experiment: Inhibition of CK2alpha (unknown origin) at 5 uM
Casein kinase II subunit alpha (Homo sapiens), sequence (P68400 whole entry, looked up): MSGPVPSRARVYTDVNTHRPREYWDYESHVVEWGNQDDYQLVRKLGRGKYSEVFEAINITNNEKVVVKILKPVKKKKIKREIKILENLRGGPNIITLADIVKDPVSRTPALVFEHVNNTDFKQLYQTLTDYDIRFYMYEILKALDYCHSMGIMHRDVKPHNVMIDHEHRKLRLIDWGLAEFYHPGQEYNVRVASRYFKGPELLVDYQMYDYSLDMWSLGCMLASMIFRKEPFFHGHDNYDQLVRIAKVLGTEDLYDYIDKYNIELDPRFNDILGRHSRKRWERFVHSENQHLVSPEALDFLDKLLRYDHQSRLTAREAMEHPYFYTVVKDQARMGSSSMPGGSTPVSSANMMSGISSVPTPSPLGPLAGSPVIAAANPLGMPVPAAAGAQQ

[6] = biological target: T2, Dual specificity tyrosine-phosphorylation-regulated kinase 1B; experiment: Inhibition of recombinant Dyrk1B (unknown origin) using KKISGRLSPIMTEQ-NH2 peptide substrate at 5 uM
Target sequence in this assay (Q9Y463 whole entry, looked up): as the sequence (Q9Y463 whole entry) above

[7] = biological target: T4, Dual specificity protein kinase CLK1; experiment: Inhibition of recombinant Clk1 (unknown origin) using GRSRSRSRSR peptide substrate at 5 uM
Target sequence in this assay (P49759 whole entry, looked up): as the sequence (P49759 whole entry) above

[8] = biological target: T1, Dual specificity tyrosine-phosphorylation-regulated kinase 1A; experiment: Inhibition of recombinant Dyrk1A (unknown origin) using KKISGRLSPIMTEQ-NH2 peptide substrate at 5 uM
[9] = biological target: T5, 17-beta-hydroxysteroid dehydrogenase type 1 (Homo sapiens) (UniProt P14061); experiment: Inhibition of 17-betaHSD1 (unknown origin) at 5 uM
T5 sequence (whole entry): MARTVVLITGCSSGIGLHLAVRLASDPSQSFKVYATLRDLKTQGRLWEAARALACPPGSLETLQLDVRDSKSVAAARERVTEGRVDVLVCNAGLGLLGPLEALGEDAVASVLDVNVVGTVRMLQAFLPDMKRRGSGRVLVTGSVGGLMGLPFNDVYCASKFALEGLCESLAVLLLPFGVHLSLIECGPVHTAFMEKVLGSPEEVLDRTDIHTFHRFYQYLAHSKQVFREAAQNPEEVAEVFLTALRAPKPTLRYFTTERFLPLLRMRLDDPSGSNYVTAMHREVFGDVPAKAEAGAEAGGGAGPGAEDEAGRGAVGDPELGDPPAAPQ

[10] = Modulation of Clk/sty pre-mRNA splicing in human STO cells assessed as concentration required to increase in mature Clk1 mRNA level by RT-PCR analysis
[11] = Modulation of Clk/sty pre-mRNA splicing in human STO cells assessed as concentration required to 5 fold increase in mature Clk1 mRNA level by RT-PCR analysis
[12] = Modulation of Clk/sty pre-mRNA splicing in human STO cells assessed as concentration required to increase in mature Clk1 mRNA level by RT-PCR analysis relative to control
[13] = Modulation of Clk/sty pre-mRNA splicing in human STO cells assessed as concentration required to increase in mature Clk2 mRNA level by RT-PCR analysis; type: functional, cell-based; conditions: in the assay text read “Clk1” for “Clk2”
Outline: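 STO cells were treated for 4 h with compound added to the culture medium, with 0.05% DMSO as control. Total RNA was purified, and the Clk1/Sty splicing pattern was analysed by RT-PCR. Read-outs were the concentration for a 5-fold increase, the concentration for half-maximal generation of mature Clk1 mRNA, and the maximum fold increase over DMSO. Data are means of three independent experiments run in triplicate.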

[14] = biological target: T6, 17-beta-hydroxysteroid dehydrogenase type 1 (Homo sapiens, UniProt P14061); experiment: Inhibition of 17-betaHSD1 (unknown origin)
T6 sequence (P14061 whole entry): T5 sequence (whole entry)

STO = experiment: Modulation of pre-mRNA splicing in human STO cells assessed as increase in mature Clk1 mRNA production at 10 to 20 uM by RT-PCR analysis

IC50 [1]	IC50 [2]	inhibition [3]	IC50 [4]	inhibition [5]	inhibition [6]	inhibition [7]	inhibition [8]	EC50 [10]	EC50 [13]	IC50 [14]	Structure (SMILES)	inhibition [9]	Activity [11]	fold change (FC) [12]	Activity (STO)
11000 nM	7000 nM	8%	–	–	–	25%	–	–	–	–	Cc1cc(C(=O)c2cc3cc(O)ccc3s2)ccc1O	–	–	–	–
1200 nM	400 nM	27%	300 nM	15%	–	–	–	–	–	–	O=C(c1ccc(F)c(O)c1)c1cc2cc(O)ccc2s1	–	–	–	–
6000 nM	2300 nM	6%	400 nM	10%	–	–	–	–	–	–	N#Cc1cccc(C(=O)c2cc3cc(O)ccc3s2)c1	–	–	–	–
3400 nM	800 nM	25%	300 nM	33%	–	–	–	–	–	–	O=C(c1ccc(O)cc1)c1cc2cc(O)ccc2s1	–	–	–	–
200 nM	200 nM	50%	50 nM	10%	–	–	–	–	1.8 µM	195 nM	Cc1ccc(C(=O)c2cc3cc(O)ccc3s2)cc1O	–	1.9 µM	9.5	Active
2000 nM	400 nM	30%	50 nM	20%	–	–	–	–	–	–	O=C(c1cc2cc(O)ccc2s1)c1cc(O)ccc1F	–	–	–	–
400 nM	200 nM	49%	100 nM	12%	–	–	–	–	–	–	O=C(c1cccc(O)c1)c1cc2cc(O)ccc2s1	–	–	–	Active
2000 nM	1000 nM	37%	200 nM	13%	–	–	–	–	–	–	O=C(c1ccccc1)c1cc2cc(O)ccc2s1	–	–	–	–

The next lines start with the molecule.

Structure (SMILES)	IC50 [1]	IC50 [2]	inhibition [3]	IC50 [4]	inhibition [5]	inhibition [6]	inhibition [7]	inhibition [8]	EC50 [10]	EC50 [13]	IC50 [14]	inhibition [9]	Activity [11]	fold change (FC) [12]	Activity (STO)
O=C(c1ccc(O)cc1)c1cc2cc(O)ccc2o1	9700 nM	1300 nM	38%	1000 nM	17%	–	–	–	–	–	–	–	–	–	–
O=C(c1cccc(O)c1)c1cc2ccccc2s1	42000 nM	–	15%	–	24%	6%	–	–	–	–	–	–	–	–	–
COc1cccc(C(=O)c2cc3cc(OC)ccc3s2)c1	–	–	-7%	–	–	40%	47%	10%	–	–	–	–	–	–	–
COc1ccc2sc(C(=O)N(C)OC)cc2c1	900 nM	1600 nM	41%	100 nM	–	–	–	–	2100 nM	–	–	inactive	2.4 µM	8.1	–
O=C(c1cccc(O)c1)c1ccc2cc(O)ccc2c1	2900 nM	2300 nM	–	1900 nM	–	–	–	–	–	–	–	–	–	–	–
O=C(c1cccc(O)c1)c1cc2cc(O)ccc2[nH]1	15000 nM	–	24%	2000 nM	22%	41%	–	–	–	–	–	–	–	–	–
CCN1/C(=C/C(C)=O)Sc2ccc(OC)cc21	–	–	–	–	–	–	–	–	–	6.6 µM	–	–	3.1 µM	17	–
Cn1c(C(=O)c2cccc(O)c2)cc2cc(O)ccc21	3400 nM	2700 nM	25%	2100 nM	31%	–	–	–	–	–	–	–	–	–	–
O=C(c1cccc(O)c1)c1cc2cc(O)ccc2o1	3100 nM	6100 nM	34%	1900 nM	21%	–	–	–	–	–	–	–	–	–	–
CC(=O)c1cc2cc(O)ccc2s1	200 nM	100 nM	46%	60 nM	9%	–	–	–	–	8.9 µM	–	inactive	1.1 µM	21.4	Active
